From publication PMC12272722 (RSC Medicinal Chemistry, 2025)
Converted amounts (≈) assume the structure as drawn.

What was measured:
[1] = tested on: Trichophyton rubrum LM 237; assay: MIC99 by broth microdilution; type: cell-based; settings: LM237, 168 h, read-out: MIC99 T. rubrum
How it was run: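 T. rubrum was cultured on Sabouraud dextrose agar at 27 °C for one week. Actively growing mycelium was collected into sterile distilled water with broken coverslips as inoculum. Test compound in 5% aqueous DMSO was diluted twofold serially in SDA over 2.0 × 10−1 to 2.4 × 10−5 mg mL−1. Plates were held at 30 °C and scored visually after 7 days. Run in triplicate with solvent blanks; amphotericin B and fluconazole as references.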

[2] = Water thermodynamic solubility by HPLC; type: physicochemical; settings: ultrapure water, 25 °C, thermodynamic from solid
[3] = literature value; cited from earlier work

Work on `COC(=O)[C@H](CO)NC(C)=C1C(=O)C=C2Oc3c(C(C)=O)c(O)c(C)c(O)c3[C@@]2(C)C1=O` [(9bR,15S)-1, Methyl (1-((R)-6-acetyl-7,9-dihydroxy-8,9b-dimethyl-1,3-dioxo-3,9b-dihydrodibenzo[b,d]furan-2(1H)-ylidene)ethyl)-L-serinate] yielded an MIC99 [1] of 450 µM (≈ 200 µg/mL) and a solubility at 24 h [2] of 150 to 4700 µM (≈ 66.8 to 2090 µg/mL).
For `CC(=O)c1c(O)c(C)c(O)c2c1OC1=CC(=O)C(=C(C)N[C@@H](CCCNC(=N)N)C(=O)O)C(=O)[C@@]12C` [(9bR,15S)-2, (1-((R)-6-Acetyl-7,9-dihydroxy-8,9b-dimethyl-1,3-dioxo-3,9b-dihydrodibenzo[b,d]furan-2(1H)-ylidene)ethyl)-L-arginine], the MIC99 [1] was 400 µM (≈ 200 µg/mL).
With `COC(=O)[C@H](CO)NC(C)=C1C(=O)C=C2Oc3c(C(C)=O)c(O)c(C)c(O)c3[C@]2(C)C1=O` [(9bS,15S)-1, Methyl (1-((S)-6-acetyl-7,9-dihydroxy-8,9b-dimethyl-1,3-dioxo-3,9b-dihydrodibenzo[b,d]-furan-2(1H)-ylidene)ethyl)-L-serinate] the MIC99 [1] was 28 µM (≈ 12.5 µg/mL) and the solubility at 24 h [2] was 150 µM (≈ 66.8 µg/mL).
In the case of `CC(=O)c1c(O)c(C)c(O)c2c1OC1=CC(=O)C(=C(C)N[C@@H](CCCNC(=N)N)C(=O)O)C(=O)[C@]12C` [(9bS,15S)-2, (1-((S)-6-Acetyl-7,9-dihydroxy-8,9b-dimethyl-1,3-dioxo-3,9b-dihydrodibenzo[b,d]furan-2(1H)-ylidene)ethyl)-L-arginine], the MIC99 [1] is reported as 100 µM (≈ 50.1 µg/mL).
`C[C@@H]1[C@H](O)[C@@H](C)/C=C/C=C/C=C/C=C/C=C/C=C/C=C/[C@H](O[C@@H]2O[C@H](C)[C@@H](O)[C@H](N)[C@@H]2O)C[C@@H]2O[C@](O)(C[C@@H](O)C[C@@H](O)[C@H](O)CC[C@@H](O)C[C@@H](O)CC(=O)O[C@H]1C)C[C@H](O)[C@H]2C(=O)O` [AmB, amphotericin B, reference compound] showed an MIC99 [1] greater than 400 µM.
For `OC(Cn1cncn1)(Cn1cncn1)c1ccc(F)cc1F` [FCZ, fluconazole, reference compound], the MIC99 [1] was greater than 200 µM.
In the case of usnic acid [UA], the “Aqueous solubility at 25 °C” value [3] is given as <0.3 (lit.)[60] mM.
